From PubChem
In the library only some 3.7% were active in any assay of this set; here they are far more common.
KCNK9 inh: blocks the human KCNK9 two-pore domain potassium channel | Q9NPC2 | HEK293 KCNK9, FluxOR thallium flux fluorescence; hits give low values | B-score at 10 µM | 1.2% of 310,000 active | AID 488922;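 active = ratio B-score over 3 SD below the library mean, with starting fluorescence within 5 SD of its mean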;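 note: negative B-score means less thallium flux so channel inhibition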
hERG rescue: shields human hERG channel from block by proarrhythmic agents; Q12809; CHO-hERG, FluxOR thallium flux, dofetilide IC70 present; activation (rescue from dofetilide block), less the hit threshold, % at 10 µM; 0.51% of 310,000 active;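 active = activation above the mean of controls blocked by dofetilide plus 5 SD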;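 note: thallium influx through hERG after potassium depolarization seen as dye fluorescence rise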
KCNK3 block: human KCNK3 channel inhibition, primary screen; 0.84% of 340,000 active; O14649; CHO-KCNK3 thallium flux, FluxOR fluorescence; hits give low values; B-score at 10 µM; AID 602410;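 active = B-score under library mean minus 4 SD, starting fluorescence ratio at most library mean plus 5 SD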;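 note: more negative B-score means stronger inhibition of thallium flux through KCNK3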
KCNQ1 pot: potentiates or activates the human KCNQ1 potassium channel; P51787; CHO-K1 KCNQ1, thallium flux FluxOR fluorescence; hits give high values; B-score at 10 µM; 0.35% of 310,000 active;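 active = fluorescence ratio B-score, a plate-corrected score, at least three library SD, with initial intensity B-score within 5 SD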
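Medium – assay buffer, equal DMSO in all wells · Material – CHO-K1 cell line with stable KCNQ1 potassium channel expression · Signal – kinetic FluxOR thallium fluorescence, 10-s 1-Hz baseline, 110-s post-stimulus read · Compound – single concentration per compound, DMSO matched to controls · Schedule – 37 °C overnight plating, 90-min dark dye load, 20-min compound pretreatment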
Kir21 block: inhibitors of mouse Kir2.1 inward-rectifier potassium channel; P35561; HEK293-Kir2.1, FluxOR thallium flux fluorescence; hits give low values; B-score at 10 µM; 0.85% of 310,000 active;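 active = fluorescence ratio B-score at or below minus 3 SD of library scores, with starting-brightness B-score within 2 SD, cut at about -4.2 in these data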;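 note: channel flux triggered by added potassium and thallium sulfate stimulus; B-score of peak minus minimum fluorescence over baseline after thallium stimulus; more negative B-score means stronger Kir2.1 block with less thallium influx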
KCNQ1 block: inhibitors of human KCNQ1 potassium channel; AID 2642; CHO-K1 KCNQ1, FluxOR thallium flux fluorescence; hits give high values; 1.3% of 310,000 active; B-score at 10 µM;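 active = compounds whose thallium flux B-score, printed positive for inhibition, exceeds three library SD while starting fluorescence stays within three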;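 note: channel opened by potassium depolarization with thallium stimulus after 20 min compound exposure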
Active calls of the source: *; i = inactive; x = no result given.

SMILES	KCNK9 inh	hERG rescue	KCNK3 block	KCNQ1 pot	Kir21 block	KCNQ1 block
O=C(COC(=O)c1ccc(Br)o1)NCc1ccc(Cl)cc1	x	x	i	x	x	x
Cc1ccccc1C(=O)OCC(=O)NCC1COc2ccccc2O1 (stereo unspecified)	x	x	i	x	x	x
COc1cc(/C=N/Nc2ccccc2C(F)(F)F)ccc1O	-6.85*	-11.6	i	i	0.07	i
Cc1onc(-c2ccccc2)c1C(=O)NC(=S)Nc1sc2c(c1C#N)CCC(C)C2 (stereo unspecified)	i	15.1*	i	21*	-0.03	i
O=C(Cn1nc(C(=O)O)c2ccccc2c1=O)Nc1cc(S(=O)(=O)N2CCOCC2)ccc1Cl	x	x	i	x	x	x
CCSc1cc(N2CCCC2)nc(-c2ccc(C)cc2)n1	i	1.2	i	i	1.6	i
CC(CC(=O)Nc1ccc(F)c([N+](=O)[O-])c1)c1ccccc1 (stereo unspecified)	i	-3.5	i	i	-0.49	6*
COc1cccc(OC)c1/C(O)=C(\C#N)c1nc2ccccc2[nH]1	-7.72*	-2.8	i	i	0.91	i
COc1cccc(OCCNC(=O)Nc2cc(F)c(F)cc2Cl)c1	i	6.1*	i	i	1.74	i
CCCCCCN1C=C/C(=C\C=C(C#N)C#N)c2ccccc21	-7.23*	-11.9	i	i	-1.75	i
Cc1ccc(N2C(=O)c3ccccc3C2C(=O)c2ccc(O)cc2O)cc1 (stereo unspecified)	i	-2.1	i	i	0.92	i
COc1ccc(OCCNC(=O)Nc2cc(F)c(F)cc2Cl)cc1	i	1.3	i	i	-1.16	i
Cc1cc(C)n2nc(C(=O)N3CCCC(N4CCN(c5ccccc5C)CC4)C3)cc2n1 (stereo unspecified)	i	-8.7	i	i	-0.46	i
Cc1cnc(C)c(N2CCN(Cc3nc(-c4cccc(F)c4F)oc3C)CC2)n1	i	-25.0	i	i	0.75	i
COc1ccc2nc(NC(=S)NC(=O)c3ccco3)sc2c1	i	31.3*	i	25*	-0.16	i
NS(=O)(=O)c1ccc(CCNC(=O)COC(=O)CC(c2ccccc2)c2ccccc2)cc1	i	-10.6	i	i	-5.11*	i
CCOC(=O)N1CCN(C(=S)NC(=O)/C=C/c2ccc(C)cc2)CC1	i	-8.6	i	i	0.66	i
CCOC(=O)c1cc(-c2csc(COc3ccccc3)n2)on1	i	-9.9	i	i	0.35	i
O=C(COc1ccccc1/C=C1\SC(=O)NC1=O)Nc1ccc(F)cc1	i	-0.8	i	i	-0.83	i
CNCCCOc1ccc(C)cc1Br	i	-15.2	i	i	-1.23	i
CCN(CC)C(=O)Cn1c(=O)n(CC(=O)N2CCCCC2)c(=O)c2sccc21	i	-15.0	i	i	-0.65	i
CCCn1nnc(NC(=O)C(c2ccccc2)c2ccccc2)n1	i	6.6*	i	i	0.95	i
Cn1nc(C(F)(F)F)c(CNC(=O)C(C)(C)CCl)c1N1CCOCC1	i	-9.6	i	i	-0.55	i
N/C(=N\c1nc(CSc2ccccn2)cc(=O)[nH]1)Nc1ccc(Cl)cc1Cl	i	-9.9	i	i	-0.35	i
CCCN(CCC)C(=O)Cc1coc2ccc3ccccc3c12	i	-4.0	i	i	-4.5*	i
SMILES	KCNK9 inh	hERG rescue	KCNK3 block	KCNQ1 pot	Kir21 block	KCNQ1 block
Cc1ccc(S(=O)(=O)N2CCN(C(=O)COC(=O)c3ccc(Br)o3)CC2)c(C)c1	i	-13.1	i	i	-0.3	i
OCCNCc1cc(Br)ccc1OCc1ccc(Cl)cc1Cl	i	-20.6	i	i	-0.26	i
Cc1c(S(=O)(=O)N2CCCCC2)c(=O)n(C)c(=O)n1C	i	-13.0	i	i	-0.18	i
CCNC(=O)n1nccc1C(C)Oc1ccccc1 (stereo unspecified)	i	-7.3	i	i	4.07e-16	i
COc1ccc(OC(C)C(=O)N2CCCc3ccccc32)cc1 (stereo unspecified)	i	-5.0	i	i	-4.84*	i
O=C(CCN1C(=O)/C(=C\c2ccccc2Cl)SC1=S)Nc1cccnc1	i	-26.9	i	i	2.74	i
COc1ccc(NC(=O)c2oc3ccccc3c2NC(=O)c2ccco2)c(OC)c1	-7.76*	-10.9	i	i	0.04	i
CCN1C(=O)c2cccc3c(NC(=O)c4ccc5c(c4)OCCO5)ccc1c23	i	-7.3	-10.3*	i	1.19	i
C=C1/C(=C\C=C2/CCC[C@]3(C)[C@@H]([C@H](C)CCCC(C)(C)O)CC[C@@H]23)C[C@@H](O)C[C@@H]1O	i	-6.7	x	i	-0.01	7*
COc1ccc(/C=N/NC(=O)c2cc(-c3ccccc3)nc3ccccc23)cc1O	i	-14.3	i	i	0.11	i
Cc1cccc(OCCNc2cc(N3CCN(C)CC3)ccc2[N+](=O)[O-])c1	i	-19.1	i	i	-1.42	i
COc1cc2c(cc1Cl)/C(=C\CCN(C)C)c1ccccc1S2	i	-15.7	i	i	-10.7*	i
COc1ccc(NC(=S)NC(=O)c2ccc(Br)o2)cc1	i	9.4*	i	17*	0.6	i
CN1CCN(CCCNc2c(C=O)c(=O)[nH]c3ccccc23)CC1	i	-8.8	i	i	0.67	i
COc1ccc2nc(N3CCCC(C(=O)NCCCN4C(C)CCCC4C)C3)sc2c1 (stereo unspecified)	i	-5.1	i	i	0.16	i
CCOC(=O)N1CCN(C(=O)COC(=O)C2CCN(S(=O)(=O)c3c(C)c(C)cc(C)c3C)CC2)CC1	i	-18.9	i	i	1.66	i
CCOC(=O)c1c(NC(=O)c2nn(CC)cc2Br)c(C#N)cn1-c1ccccc1	i	-5.0	-10.8*	i	-0.78	i
CC(=O)N(C)c1ccc(NC(=O)C(Sc2ccccc2)c2ccccc2)cc1 (stereo unspecified)	i	-9.8	i	i	-1.21	i
Cc1nc(NN)nc(NCc2ccccc2)n1	i	7.1*	i	i	1.57	i
Cc1c(C(c2ccc(C(=O)O)cc2)c2c(C)n(C)n(-c3ccccc3)c2=O)c(=O)n(-c2ccccc2)n1C	i	-4.8	i	i	-0.65	i
O=C(CSc1ccc(Cl)cc1)N/N=C/c1cccnc1	i	8.2*	i	i	-0.68	i
Cc1ccc(NC(=O)C(=O)NNC(=O)c2cccs2)cc1	i	20.4*	i	40*	1.49	i
CC(C)n1c(CSCc2ccc(Cl)cc2Cl)n[nH]c1=S	i	-6.0	i	i	-4.55*	i
COC(=O)c1sccc1NC(=S)NCc1ccc(Cl)cc1	i	14.3*	i	i	0.09	i
